Data as given in ChEMBL document CHEMBL1944562, “Design, synthesis of some new (2-aminothiazol-4-yl)methylester derivatives as possible antimicrobial and antitubercular agents” (2012).
≈ marks a conversion by molar mass, not a printed value.

Columns and labels:
Type in all cases: functional
[1] = system: Mycolicibacterium smegmatis; test: Antitubercular activity against Mycobacterium smegmatis ATCC 19420 after 7 days by resazurin assay; conditions: ATCC 19420, 168 h
Procedure, shortened: (§1)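 Middlebrook 7H9 broth with 10% OADC, culture adjusted to McFarland 2. 50 µL culture added to 150 µL fresh medium. Stocks at 2 mg/mL in DMF, tested first at 1, 10 and 100 µg/mL, then at 0.3125-5 µg/mL. DMF controls. After 7 days at 37 °C, 0.01% resazurin added. Blue-to-pink change read for MIC.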

[2] = system: Mycolicibacterium fortuitum; test: Antitubercular activity against Mycobacterium fortuitum ATCC 19542 after 7 days by resazurin assay; conditions: ATCC 19542, 168 h; procedure, shortened: as §1
[3] = system: Mycobacterium tuberculosis; test: Antitubercular activity against Mycobacterium tuberculosis H37Rv assessed as growth inhibition after 7 days by resazurin assay
Procedure, shortened: (§2)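 M. tuberculosis H37Rv ATCC 27294 grown in Middlebrook 7H9 broth with 10% OADC and adjusted to McFarland 2. Culture was diluted 1:4 into fresh medium. Compounds came from 2 mg/mL DMF stocks, screened first at 1, 10 and 100, then at 0.3125–5. DMF-only controls were included. After 7 days at 37 °C, 0.01% resazurin was added; a blue-to-pink change marked growth, and the MIC was read.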

Escherichia coli [4] = test: Antibacterial activity against Escherichia coli ATCC 25922 after 16 to 18 hrs by […]
Staphylococcus aureus [5] = test: Antibacterial activity against Staphylococcus aureus ATCC 25923 after 16 to 18 hrs by serial plate dilution method
Pseudomonas aeruginosa [6] = test: Antibacterial activity against Pseudomonas aeruginosa ATCC 27853 after 16 to 18 hrs by […]
Klebsiella pneumoniae [7] = test: Antibacterial activity against Klebsiella pneumoniae after 16 to 18 hrs by […]
Bacillus subtilis [8] = test: Antibacterial activity against Bacillus subtilis after 16 to 18 hrs by […]
Escherichia coli [9] = test: Antibacterial activity against Escherichia coli ATCC 25922 at MIC after 3 to 4 days
Procedure, shortened: (§3)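 Agar well diffusion on seeded agar plates, 20 mL agar per dish, dried 1 h at 37 °C. Wells punched and loaded with test compound in DMSO at its MIC. DMSO-only control. Plates run in triplicate and kept 3-4 days at 37 °C. Inhibition zone diameter measured.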

Staphylococcus aureus [10] = test: Antibacterial activity against Staphylococcus aureus ATCC 25923 at […] after 3 to 4 days; procedure, shortened: as §3
Pseudomonas aeruginosa [11] = test: Antibacterial activity against Pseudomonas aeruginosa ATCC 27853 at MIC after 3 to 4 days; procedure, shortened: as §3
Klebsiella pneumoniae [12] = test: Antibacterial activity against Klebsiella pneumoniae at MIC after 3 to 4 days; procedure, shortened: as §3
Bacillus subtilis [13] = test: Antibacterial activity against Bacillus subtilis at MIC after 3 to 4 days; procedure, shortened: as §3
Aspergillus flavus [14] = test: Antifungal activity against Aspergillus flavus NCIM N0.524 after 3 to 4 days by serial plate dilution method
Aspergillus fumigatus [15] = test: Antifungal activity against Aspergillus fumigatus NCIM N0.902 after 3 to 4 days by serial plate dilution method
Talaromyces marneffei [16] = test: Antifungal activity against Penicillium marneffei after 3 to 4 days by serial plate dilution method
[17] = system: Trichophyton mentagrophytes; test: Antifungal activity against Trichophyton mentagrophytes after 3 to 4 days by serial plate dilution method
Candida albicans [18] = test: Antifungal activity against Candida albicans after 3 to 4 days by serial plate dilution method
Aspergillus flavus [19] = test: Antifungal activity against Aspergillus flavus NCIM N0.524 at MIC after 3 to 4 days
Procedure, shortened: (§4)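 Fungal suspension made by transferring a loopful of culture to 3 mL saline and seeding agar plates, 20 mL agar per dish, dried 1 h at 37 °C. Punched wells loaded with test compound in DMSO at its MIC. DMSO-only control. Triplicate plates held 3-4 days at 37 °C. Inhibition zone diameter measured.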

Aspergillus fumigatus [20] = test: Antifungal activity against Aspergillus fumigatus NCIM N0.902 at MIC after 3 to 4 days; procedure, shortened: as §4
Talaromyces marneffei [21] = test: Antifungal activity against Penicillium marneffei at MIC after 3 to 4 days; procedure, shortened: as §4
[22] = system: Trichophyton mentagrophytes; test: Antifungal activity against Trichophyton mentagrophytes at MIC after 3 to 4 days; procedure, shortened: as §4
Candida albicans [23] = test: Antifungal activity against Candida albicans at MIC after 3 to 4 days; procedure, shortened: as §4
[24] = system: Mycobacterium tuberculosis; test: Antitubercular activity against Mycobacterium tuberculosis H37Rv after 7 days by resazurin assay; conditions: 168 h; procedure, shortened: as §2

| SMILES | MIC [1] [µg/mL] | MIC [2] [µg/mL] | growth inhibition (GI) [3] [%] | MIC (Escherichia coli [4]) [µg/mL] | MIC (Staphylococcus aureus [5]) [µg/mL] | MIC (Pseudomonas aeruginosa [6]) [µg/mL] | MIC (Klebsiella pneumoniae [7]) [µg/mL] | MIC (Bacillus subtilis [8]) [µg/mL] | diameter of the inhibition zone (DIZ) (Escherichia coli [9]) [mm] | diameter of the inhibition zone (DIZ) (Staphylococcus aureus [10]) [mm] | diameter of the inhibition zone (DIZ) (Pseudomonas aeruginosa [11]) [mm] | diameter of the inhibition zone (DIZ) (Klebsiella pneumoniae [12]) [mm] | diameter of the inhibition zone (DIZ) (Bacillus subtilis [13]) [mm] | MIC (Aspergillus flavus [14]) [µg/mL] | MIC (Aspergillus fumigatus [15]) [µg/mL] | MIC (Talaromyces marneffei [16]) [µg/mL] | MIC [17] [µg/mL] | MIC (Candida albicans [18]) [µg/mL] | diameter of the inhibition zone (DIZ) (Aspergillus flavus [19]) [mm] | diameter of the inhibition zone (DIZ) (Aspergillus fumigatus [20]) [mm] | further results |
| --- | --- | --- | --- | --- | --- | --- | --- | --- | --- | --- | --- | --- | --- | --- | --- | --- | --- | --- | --- | --- | --- |
| N#Cc1cccc(C(=O)OCc2csc(N)n2)n1 | > 100 | > 100 | <90 | 12.5 (≈ 48 µM) | 25 (≈ 96.1 µM) | 25 (≈ 96.1 µM) | 25 (≈ 96.1 µM) | 25 (≈ 96.1 µM) | 11 | <10 | <10 | <10 | <10 | 6.25 (≈ 24 µM) | 12.5 (≈ 48 µM) | 6.25 (≈ 24 µM) | 12.5 (≈ 48 µM) | 25 (≈ 96.1 µM) | 16 | 11 | diameter of the inhibition zone (DIZ) (Talaromyces marneffei [21]): 16 mm; diameter of the inhibition zone (DIZ) [22]: 11 mm; diameter of the inhibition zone (DIZ) (Candida albicans [23]): <10 mm; MIC [24]: 10 µg/mL (≈ 38.4 µM) |
| Nc1nc(COC(=O)c2ccc(Cl)cc2)cs1 | > 100 | > 100 | 0 | 6.25 (≈ 23.3 µM) | 6.25 (≈ 23.3 µM) | 6.25 (≈ 23.3 µM) | 6.25 (≈ 23.3 µM) | 6.25 (≈ 23.3 µM) | 16 | 16 | 16 | 16 | 16 | 25 (≈ 93 µM) | 6.25 (≈ 23.3 µM) | 25 (≈ 93 µM) | 6.25 (≈ 23.3 µM) | 25 (≈ 93 µM) | <10 | 16 | diameter of the inhibition zone (DIZ) (Talaromyces marneffei [21]): <10 mm; diameter of the inhibition zone (DIZ) [22]: 16 mm; diameter of the inhibition zone (DIZ) (Candida albicans [23]): <10 mm; MIC [24]: > 100 µg/mL |
| Nc1nc(COC(=O)c2ccc(Br)cc2)cs1 | 2.5 (≈ 7.98 µM) | > 100 | <90 | 25 (≈ 79.8 µM) | 25 (≈ 79.8 µM) | 25 (≈ 79.8 µM) | 6.25 (≈ 20 µM) | 25 (≈ 79.8 µM) | <10 | <10 | <10 | 16 | <10 | 25 (≈ 79.8 µM) | 25 (≈ 79.8 µM) | 25 (≈ 79.8 µM) | 12.5 (≈ 39.9 µM) | 6.25 (≈ 20 µM) | <10 | <10 | diameter of the inhibition zone (DIZ) (Talaromyces marneffei [21]): <10 mm; diameter of the inhibition zone (DIZ) [22]: 11 mm; diameter of the inhibition zone (DIZ) (Candida albicans [23]): 16 mm; MIC [24]: 2.5 µg/mL (≈ 7.98 µM) |
| Nc1nc(COC(=O)c2ccccc2[N+](=O)[O-])cs1 | 10 (≈ 35.8 µM) | 10 (≈ 35.8 µM) | 95 | 12.5 (≈ 44.8 µM) | 12.5 (≈ 44.8 µM) | 25 (≈ 89.5 µM) | 6.25 (≈ 22.4 µM) | 12.5 (≈ 44.8 µM) | 11 | 11 | <10 | 16 | 11 | 25 (≈ 89.5 µM) | 25 (≈ 89.5 µM) | 12.5 (≈ 44.8 µM) | 25 (≈ 89.5 µM) | 25 (≈ 89.5 µM) | <10 | <10 | diameter of the inhibition zone (DIZ) (Talaromyces marneffei [21]): 11 mm; diameter of the inhibition zone (DIZ) [22]: <10 mm; diameter of the inhibition zone (DIZ) (Candida albicans [23]): <10 mm; MIC [24]: 0.625 µg/mL (≈ 2.24 µM) |
